The source made the active and inactive calls. The calls are words filed in the database; no cut-off is given here.
Experiments:
[1] = Antiproliferative activity against human MCF7/ADR cells after 72 hrs by sulforhodamine B assay; assay type: functional, cell-based; conditions: NCI/ADR-RES
In short: (§1)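 Cells seeded and exposed in triplicate to graded compound concentrations for 72 h. Suspension cells read by MTT conversion to coloured product; adherent cells read by sulforhodamine B. IC50 (50% growth inhibition versus untreated control) derived by the Logit method.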

SGC-7901 = assay: Antiproliferative activity against human SGC7901 cells after 72 hrs by sulforhodamine B assay; assay type: functional, cell-based; conditions: SGC-7901, 72 h; in short: as §1
[2] = target: T1, DNA topoisomerase 2-alpha (Homo sapiens, UniProt P11388); assay: Inhibition of human topoisomerase 2 alpha-mediated decatenation of kDNA at 100 uM after 15 mins
HeLa = assay: Antiproliferative activity against human HeLa cells after 72 hrs by sulforhodamine B assay; assay type: functional, cell-based; in short: as §1
HT-29 [3] = assay: Inhibition of DNA synthesis in human HT-29 cells measured up to 8 hrs by BrdU incorporation assay; assay type: functional, cell-based
In short: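 HT-29 cells; DNA synthesis measured by BrdU incorporation with flow detection.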

HCT-116 = assay: Antiproliferative activity against human HCT116 cells after 72 hrs by sulforhodamine B assay; assay type: functional, cell-based; conditions: HCT-116, 72 h; in short: as §1
LoVo = assay: Antiproliferative activity against human LoVo cells after 72 hrs by sulforhodamine B assay; assay type: functional, cell-based; in short: as §1
MCF7 = assay: Antiproliferative activity against human MCF7 cells after 72 hrs by sulforhodamine B assay; assay type: functional, cell-based; conditions: MCF7, 72 h
MDA-MB-435 = assay: Antiproliferative activity against human MDA-MB-435 cells after 72 hrs by sulforhodamine B assay; assay type: functional, cell-based; conditions: MDA-MB-435, 72 h; in short: as §1
SMMC-7721 = assay: Antiproliferative activity against human SMMC7721 cells after 72 hrs by sulforhodamine B assay; assay type: functional, cell-based; conditions: SMMC-7721, 72 h; in short: as §1
K562 = assay: Antiproliferative activity against human K562 cells after 72 hrs by sulforhodamine B assay; assay type: functional, cell-based; conditions: K562, 72 h; in short: as §1
U-937 = assay: Antiproliferative activity against human U937 cells after 72 hrs by sulforhodamine B assay; assay type: functional, cell-based; conditions: U-937, 72 h; in short: as §1
[4] = Antiproliferative activity against human Rh30 cells after 72 hrs by sulforhodamine B assay; assay type: functional, cell-based; conditions: SJRH30, 72 h; in short: as §1
CCRF S-180 [5] = assay: Antitumor activity against mouse S180 cells transplanted in Kunming mouse assessed as inhibition of tumor growth at 50 mg/kg/day, ip for 7 days; assay type: functional; conditions: CCRF S-180, ip, 168 h, route intraperitoneal
In short: (§2)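 Female Kunming mice, 7 weeks old, 18-22 g, inoculated sc in the right armpit with S-180 sarcoma. Dosing began the next day, ip daily for 7 days; normal saline given iv as control. Tumours excised and weighed after treatment. Inhibitory rate (%) = (mean control tumour weight − mean treated tumour weight)/mean control tumour weight × 100.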

CCRF S-180 [6] = assay: Antitumor activity against mouse S180 cells transplanted in Kunming mouse assessed as inhibition of tumor growth at 25 mg/kg/day, ip for 7 days; assay type: functional; conditions: CCRF S-180, ip, 168 h, route intraperitoneal; in short: as §2
Mus musculus [7] = assay: Toxicity in Kunming mouse bearing mouse S180 cells assessed as change in body weight at 50 mg/kg/day, ip for 7 days (reference value: 17.9 g); assay type: organism-based, CCRF S-180; set-up: route intraperitoneal; conditions: in vivo, 168 h
In short: (§3)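 Female Kunming mice, 7 weeks old and 18-22 g, were inoculated sc in the right armpit with S-180 sarcoma. From the next day they received ip injections at the stated daily dose for 7 days, alongside a normal-saline control group. Body weight was recorded at the start and at the end of treatment.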

Mus musculus [8] = assay: Toxicity in Kunming mouse bearing mouse S180 cells assessed as change in body weight at 25 mg/kg/day, ip for 7 days (reference value: 17.9 g); assay type: organism-based, CCRF S-180; set-up: route intraperitoneal; conditions: in vivo, 168 h; in short: as §3
Mus musculus [9] = assay: Toxicity in Kunming mouse bearing mouse S180 cells assessed as change in body weight at 12.5 mg/kg/day, ip for 7 days (reference value: 17.9 g); assay type: organism-based, CCRF S-180; set-up: route intraperitoneal; conditions: in vivo, 168 h; in short: as §3
HT-29 [10] = assay: Cytotoxicity against human HT-29 cells after 72 hrs in presence of FeSO4; assay type: functional, cell-based
[11] = target: T1, DNA topoisomerase 2-alpha; assay: Inhibition of human topoisomerase 2alpha-mediated decatenation of kDNA
[12] = target: T1, DNA topoisomerase 2-alpha; assay: Inhibition of human topoisomerase 2alpha-mediated decatenation of kDNA at 25 uM
HL60/MX2 = assay: Cytotoxicity against human HL60/MX2 cells; assay type: functional, cell-based
[13] = target: T1, DNA topoisomerase 2-alpha; assay: Inhibition of topoisomerase-2 alpha in human HT-29 cells assessed as reversal of etoposide-mediated DNA double strand break measured as phosphorylated histone2A level at 1 uM by immunostaining; assay type: cell-based
[14] = target: T1, DNA topoisomerase 2-alpha; assay: Inhibition of topoisomerase-2 alpha in human HT-29 cells assessed as reversal of etoposide-mediated DNA double strand break after 1 hr measured as phosphorylated histone2A level by immunostaining; assay type: cell-based
[15] = target: T1, DNA topoisomerase 2-alpha; assay: Inhibition of topoisomerase 2-mediated displacement of ethidium bromide from DNA assessed as decrease in fluorescence
[16] = target: T1, DNA topoisomerase 2-alpha; assay: Inhibition of topoisomerase 2alpha-mediated displacement of Hoechst 33258 from DNA assessed as decrease in fluorescence; conditions: concentration not given here
[17] = target: T1, DNA topoisomerase 2-alpha; assay: Inhibition of human topoisomerase 2alpha binding to pBR322 DNA binding by electrophoretic mobility shift assay
In short: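 Electrophoretic mobility shift assay. 0.2 μg supercoiled pBR322 with 200 nM human Topo IIα, ± compound, 10 min at 37 °C. Separated 90 min on 1% agarose containing 0.5 μg/mL ethidium bromide in TAE.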

[18] = target: T1, DNA topoisomerase 2-alpha; assay: Inhibition of human topoisomerase 2alpha ATPase domain assessed as ATP hydrolysis
In short: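 NADH-coupled ATPase assay at 37 °C in 100 μL. Contains 2 μg Topo IIα ATPase domain (or 18 nM Topo IIα), 0.2 μg pBR322, 1 mM ATP, 2 mM PEP, 0.16 mM NADH, 5 U pyruvate kinase and 8 U lactate dehydrogenase.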

[19] = target: T1, DNA topoisomerase 2-alpha; assay: Binding affinity to human topoisomerase 2 alpha ATPase domain
In short: (§4)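 Surface plasmon resonance. Human Topo IIα ATPase domain immobilised on CM5 chips after activation of surface carboxyl groups. Serial compound dilutions flowed over the chip and sensorgrams recorded. KD obtained by steady-state affinity fitting.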

[20] = target: T1, DNA topoisomerase 2-alpha; assay: Binding affinity to human topoisomerase 2 alpha ATPase domain in presence of ATP; in short: as §4

T1 sequence (P11388 whole entry): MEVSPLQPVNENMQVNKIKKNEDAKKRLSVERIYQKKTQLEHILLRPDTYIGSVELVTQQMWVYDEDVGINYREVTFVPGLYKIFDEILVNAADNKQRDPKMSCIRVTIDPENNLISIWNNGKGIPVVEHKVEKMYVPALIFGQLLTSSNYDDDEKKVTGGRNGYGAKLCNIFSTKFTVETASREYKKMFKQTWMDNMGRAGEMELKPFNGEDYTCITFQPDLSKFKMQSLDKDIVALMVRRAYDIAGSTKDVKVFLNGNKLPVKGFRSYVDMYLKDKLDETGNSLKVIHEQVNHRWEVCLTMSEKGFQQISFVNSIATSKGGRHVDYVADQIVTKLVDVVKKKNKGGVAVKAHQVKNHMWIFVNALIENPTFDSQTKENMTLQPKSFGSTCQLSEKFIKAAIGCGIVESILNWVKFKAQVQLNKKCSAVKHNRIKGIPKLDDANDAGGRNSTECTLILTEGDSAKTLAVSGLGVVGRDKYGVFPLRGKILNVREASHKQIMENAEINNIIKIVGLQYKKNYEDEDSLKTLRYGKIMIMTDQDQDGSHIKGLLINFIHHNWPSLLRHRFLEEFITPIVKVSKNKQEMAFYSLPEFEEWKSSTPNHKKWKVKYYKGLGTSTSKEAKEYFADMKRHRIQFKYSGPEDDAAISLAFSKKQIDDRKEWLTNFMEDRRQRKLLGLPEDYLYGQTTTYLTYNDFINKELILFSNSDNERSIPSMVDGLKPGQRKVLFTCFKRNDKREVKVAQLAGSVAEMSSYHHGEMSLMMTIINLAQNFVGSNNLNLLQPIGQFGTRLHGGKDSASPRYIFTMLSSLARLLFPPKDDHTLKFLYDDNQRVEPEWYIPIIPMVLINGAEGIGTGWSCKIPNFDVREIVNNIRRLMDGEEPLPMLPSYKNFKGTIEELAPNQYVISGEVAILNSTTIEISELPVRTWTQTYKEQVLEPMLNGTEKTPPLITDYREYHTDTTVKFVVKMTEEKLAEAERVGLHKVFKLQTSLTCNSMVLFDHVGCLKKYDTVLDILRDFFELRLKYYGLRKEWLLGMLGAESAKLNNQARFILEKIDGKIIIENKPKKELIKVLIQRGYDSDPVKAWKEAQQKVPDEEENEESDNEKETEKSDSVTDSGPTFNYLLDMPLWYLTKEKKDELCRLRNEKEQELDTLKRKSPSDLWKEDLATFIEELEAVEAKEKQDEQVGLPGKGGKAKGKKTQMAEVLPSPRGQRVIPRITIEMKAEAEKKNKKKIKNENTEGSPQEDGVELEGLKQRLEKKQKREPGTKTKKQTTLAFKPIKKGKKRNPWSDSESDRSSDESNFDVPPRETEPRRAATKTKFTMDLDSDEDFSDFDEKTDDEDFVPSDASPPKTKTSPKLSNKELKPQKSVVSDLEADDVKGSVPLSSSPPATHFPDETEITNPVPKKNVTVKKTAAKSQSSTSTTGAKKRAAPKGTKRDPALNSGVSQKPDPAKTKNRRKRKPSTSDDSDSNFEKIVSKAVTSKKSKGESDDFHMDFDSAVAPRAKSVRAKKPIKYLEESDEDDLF

- IC50 (SGC-7901): 30 nM
- inhibition (active/not active) [2]: Active
- IC50 (HeLa): 90 nM
- IC50 (HCT-116): 220 nM
- IC50 (LoVo): 60 nM
- IC50 (MCF7): 340 nM
- IC50 (MDA-MB-435): 370 nM
- IC50 (SMMC-7721): 240 nM
- IC50 (K562): 60 nM
- IC50 (U-937): 30 nM
- inhibition [11]: Dose-dependent effect
- inhibition [12]: Active
- inhibition [13]: Active
- inhibition [14]: Dose-dependent effect
- inhibition [15]: inactive
- inhibition [16]: 22%
- inhibition [17]: inactive
- inhibition [18]: Dose-dependent effect
- Kd [19]: 18300 nM
- Activity [20]: inactive
SMILES: CN(C)C(=S)N/N=C/c1ccc2ccccc2n1
- IC50 [1]: 200 nM
- inhibition (HT-29 [3]): Dose-dependent effect
- IC50 [4]: 2 nM
- inhibition in vivo at 50 mg/kg/day (CCRF S-180 [5]): 76.7%
- inhibition in vivo at 25 mg/kg/day (CCRF S-180 [6]): 35.8%
- Activity (Mus musculus [7]): 20 g
- Activity (Mus musculus [8]): 23.9 g
- Activity (Mus musculus [9]): 29 g
- inhibition (HT-29 [10]): Active
- Activity (HL60/MX2): Active
